Data on 91 compounds can be found in PubChem BioAssay AID489030 (Sanford-Burnham Center for Chemical Genomics, 2010).

Screen size: about 330,000 compounds; about 2,400 (0.73%) were called active. Rule for the calls: active = inhibition of at least 40% at 20 µM; inactive = the rest. Many of the other results were omitted from the sample, so actives are more common in it than they were.

The target of the assay is Apoptotic protease-activating factor 1 (Homo sapiens) (UniProt O14727). Description: inhibitors of human Apaf-1 apoptosome, primary screen, biochemical, DEVD-Rh110 fluorescence, uHTS (AID 489030).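 Note: plate controls were DMSO wells for no effect and DEVD-CHO caspase inhibitor wells for full effect.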 Conditions: reconstituted apoptosome caspase-3 activity, at 20 µM, stronger effect = higher value. The gist of the method: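 System – cell-free apoptosome with Apaf-1, procaspase-3 and caspase-9 · Buffer or medium – pH 7.5 Hepes buffer with CHAPS, BSA, DTT · Also added – cytochrome c with DEVD-Rh110 · Times – 30 min compound preincubation, 50 min activation, room temperature · Technique – Rh110 fluorescence intensity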
Chain of Apoptotic protease-activating factor 1 (Homo sapiens) (O14727 whole entry, looked up): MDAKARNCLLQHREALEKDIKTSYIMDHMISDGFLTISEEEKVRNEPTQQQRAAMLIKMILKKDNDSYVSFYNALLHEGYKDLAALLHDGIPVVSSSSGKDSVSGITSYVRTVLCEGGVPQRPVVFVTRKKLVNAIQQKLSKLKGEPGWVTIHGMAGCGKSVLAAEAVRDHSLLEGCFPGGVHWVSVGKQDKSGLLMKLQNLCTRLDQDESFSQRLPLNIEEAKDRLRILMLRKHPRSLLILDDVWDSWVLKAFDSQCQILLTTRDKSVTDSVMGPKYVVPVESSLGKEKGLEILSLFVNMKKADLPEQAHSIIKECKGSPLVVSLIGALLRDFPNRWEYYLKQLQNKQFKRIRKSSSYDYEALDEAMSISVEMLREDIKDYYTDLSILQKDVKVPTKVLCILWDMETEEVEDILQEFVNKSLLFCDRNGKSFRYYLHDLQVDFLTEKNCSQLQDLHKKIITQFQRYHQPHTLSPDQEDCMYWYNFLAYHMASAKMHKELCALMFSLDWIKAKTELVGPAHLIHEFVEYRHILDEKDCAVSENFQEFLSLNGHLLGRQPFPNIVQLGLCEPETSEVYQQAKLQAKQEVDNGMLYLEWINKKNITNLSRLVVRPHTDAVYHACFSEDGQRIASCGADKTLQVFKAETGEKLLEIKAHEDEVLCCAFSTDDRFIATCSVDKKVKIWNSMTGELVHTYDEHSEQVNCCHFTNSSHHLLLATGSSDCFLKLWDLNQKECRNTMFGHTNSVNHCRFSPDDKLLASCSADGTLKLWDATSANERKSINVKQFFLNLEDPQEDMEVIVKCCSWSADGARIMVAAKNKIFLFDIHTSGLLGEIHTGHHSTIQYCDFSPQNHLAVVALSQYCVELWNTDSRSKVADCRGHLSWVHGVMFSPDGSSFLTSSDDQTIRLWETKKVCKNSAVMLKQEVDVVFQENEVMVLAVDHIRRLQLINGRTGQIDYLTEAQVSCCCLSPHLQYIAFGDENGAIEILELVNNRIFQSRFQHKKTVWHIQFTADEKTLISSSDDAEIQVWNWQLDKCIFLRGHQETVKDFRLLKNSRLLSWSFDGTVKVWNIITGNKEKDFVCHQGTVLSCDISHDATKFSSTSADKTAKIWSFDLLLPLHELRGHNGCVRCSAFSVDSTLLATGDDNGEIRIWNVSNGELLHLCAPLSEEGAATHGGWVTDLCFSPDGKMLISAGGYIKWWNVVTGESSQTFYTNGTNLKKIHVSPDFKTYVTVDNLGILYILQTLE
Take `COc1ccccc1C(=O)N1C(CC(=O)Nc2ccccc2C)C(=O)NC2CCCCC21` (stereo unspecified): the inhibition is -7.88% (inactive).

As to `CCN1C(=O)N[C@@H](c2ccccc2)C(C(=O)OC)=C1C`, the inhibition was -2.25% (inactive). Then `CCCCNC(=O)C(C)N(CCN(C)C)C(=O)CCCCCN1C(=O)NC(c2ccc(Cl)cc2)C(C(=O)OCc2ccccc2)=C1C` (stereo unspecified), with 67.1% (active); and `COc1ccccc1N1CCN(C(=O)CSc2ncnc3c2cnn3-c2ccc(C)c(C)c2)CC1`, with -2.97% (inactive).

With `Cc1cc(N=Nc2ccc3ccccc3c2)ccc1O`, the inhibition is 4.6% (inactive). Then `CCOc1ccc(C(=O)CCN2CCOCC2)cc1`, with 2.64% (inactive); and `O=C(CN1CCOCC1)N/N=C/c1ccc(-c2ccc(Br)cc2)o1`, with -12% (inactive). As to `COc1ccccc1CN1CCNC(=O)C1CC(=O)N(C)CC1CCOCC1` (stereo unspecified), the inhibition was 4.54% (inactive). Regarding `C#CCOCCOCCOCCNc1nc(N2CCN(C(=O)[C@H](C(C)C)n3cc(CCO)nn3)CC2)nc(N2CCN(C(=O)[C@H]([C@@H](C)CC)n3cc(CCCN=C(N)N)nn3)CC2)n1`, the inhibition is 0.78% (inactive). Then `Oc1ccc(N=Cc2sc3ccccc3c2Cl)cc1`, with 64.8% (active). `Cn1c(SCC(=O)C(C)(C)C)nnc1-c1ccccn1`: the inhibition is -10.6% (inactive). Take `COc1ccc(OC)c(C(c2nnnn2C(C)(C)C)N2CCc3ccccc3C2)c1` (stereo unspecified): the inhibition was 11.5% (inactive).

Turning to `COc1ccc(C2=NS(=O)(=O)N(C)C(C(=O)NC(C)c3ccccc3)=C2)cc1` (stereo unspecified), the inhibition was 1.57% (inactive). Consider `COc1ccc(NS(=O)(=O)c2ccc3oc(SCC(N)=O)nc3c2)cc1`, for which the inhibition was 4.33% (inactive). Turning to `O=C(Nc1cccc(Cl)c1Cl)c1ccccc1NC(=O)C1CC=CCC1C(=O)O` (stereo unspecified), the inhibition was -3.06% (inactive). For `COc1ccc(NC(=O)c2cccc3c2C(=O)N(CC2CCCO2)C3)cc1OC` (stereo unspecified) the value was 2.96% (inactive); for `CC[C@@H](C)[C@@H]1CN([C@@H](C)CN2CCC[C@H]2CN2C(N)=NC[C@H]2C(C)C)C(=N)N1CCc1ccc(Cl)c(Cl)c1`, 25.3% (inactive).

On to `CCC(CC)c1nnc(NC(=O)C2=COCCO2)s1`, for which the inhibition is 3.27% (inactive). As to `Cc1cccc(/C(N)=N/OC(=O)c2ccccc2Cl)c1`, the inhibition was 11.3% (inactive). For `O=C(Nc1cc(S(=O)(=O)N2CCOCC2)ccc1N1CCOCC1)c1c(F)cccc1Cl` the value was -5.54% (inactive); for `Cc1ccc(NC(=O)c2oc3ccccc3c2C)c([N+](=O)[O-])c1`, 4.97% (inactive). For `O=C1Nc2ccc([N+](=O)[O-])cc2C1=Nc1cccc(CO)c1` the value was 41.2% (active); for `CCOC(=O)C1CCN(S(=O)(=O)c2c(C)noc2C)CC1`, 1.33% (inactive); for `COCCNC(=O)c1ccc(Cn2c(SCC(=O)NCC3CCCO3)nc3ccc(Br)cc3c2=O)cc1` (stereo unspecified), -13.8% (inactive).

For `O=S1(=O)CCC(NC(=S)SCc2ccccc2Br)C1` (stereo unspecified), the inhibition is 8.21% (inactive). Regarding `S=C(NCc1ccco1)NCc1ccccc1Cl`, the inhibition is 10.3% (inactive).

Consider `COc1cccc2sc3cc(NCC[C@@H]4CCCN4C)ccc3c(=O)c12`, for which the inhibition is 39.7% (inactive). Consider `CCOC(=O)Cn1nnnc1C`, for which the inhibition is -24.4% (inactive). Regarding `COC(=O)CN1C(C)=Nc2ccc(Br)cc2C1c1ccccc1` (stereo unspecified), the inhibition was 4.57% (inactive). Then `CCOC(=O)COn1c(=O)c(-c2ccc(OCC)cc2)[n+]([O-])c2ccccc21`, with 9.6% (inactive). Regarding `O=C(c1snnc1-c1ccccc1)N1CCOCC1`, the inhibition was -11.7% (inactive).

As to `CCN1C(=O)c2cccc3c(S(=O)(=O)Nc4ccccc4O)ccc1c23`, the inhibition is 5.31% (inactive). Turning to `CN1C(=O)/C(=C/c2ccco2)SC1=Nc1cccc(C(=O)O)c1`, the inhibition was 20% (inactive). With `O=C(O)c1cc(Cl)c(Cl)cc1C(=O)Nc1cccc2ncccc12`, the inhibition is 80.4% (active).

For the compound `COc1ccc(CCN2CC(C(=O)NCCN3CCNC3=O)CCC2=O)cc1` (stereo unspecified), the inhibition was 0.96% (inactive).

In the case of `CCCNC(=O)c1ccc(N2CCC3(CC2)CC(c2cccc(Br)c2)=NO3)c(NC(=O)c2ccco2)c1`, the inhibition was 14.2% (inactive).

Regarding `CC(=O)c1ccc(S(=O)(=O)Nc2ccc(C(=O)NCC(c3ccccc3)N(C)C)cc2)cc1` (stereo unspecified), the inhibition is -18.1% (inactive). For the compound `CCOC(=O)Nc1ccc2c(c1)N(C(=O)CN1CCN3CCCC3C1)c1ccccc1CC2` (stereo unspecified), the inhibition is -1.68% (inactive).

As to `CCCC[C@@H]1CN=C(N)N1CCc1cccc(F)c1`, the inhibition was 4.48% (inactive). For `Nc1ccc2nn(-c3ccc(Cl)cc3)nc2c1` the value was 83.8% (active); for `COc1cc(NC(=O)CCS(=O)(=O)c2ccc3c(c2)oc(=O)n3C)cc(OC)c1`, -0.825% (inactive). For the compound `Cc1ccsc1/C=N/n1c(=S)[nH]nc(C)c1=O`, the inhibition was 2.31% (inactive).

For `CNC(=O)NC(=O)CSc1nnc(-c2ccc(F)cc2)n1CC1CCCO1` (stereo unspecified), the inhibition was -8.1% (inactive). For `CN(C(=O)CCNC(=O)Cn1ccc2ccccc2c1=O)c1ccc(Br)cc1`, the inhibition is 3.8% (inactive). As for `OC(CNCC1CCCO1)Cn1c2ccc(Br)cc2c2cc(Br)ccc21` (stereo unspecified), the inhibition is 43.4% (active). For the compound `CCCCN1C(N)=NC[C@@H]1Cc1ccccc1`, the inhibition was 13.2% (inactive).

As to `CCOc1ccc(NCCC(=O)c2ccc3c(c2)OCO3)cc1`, the inhibition was 4.39% (inactive).

For `C/C(=N\NC(=O)c1ccccc1F)c1ccccn1`, the inhibition is -4.33% (inactive). Then `CCOc1c2ccc(C(=O)NC3CCCc4ccccc43)cc2nn1CC` (stereo unspecified), with 5.11% (inactive). As for `CCC(C)(C)c1ccc(OCC(=O)N(C)C)c(C(C)(C)CC)c1`, the inhibition was 56.5% (active). Consider `CC(C)n1cnc2c(NCc3ccccc3)cc(N[C@@H](CO)Cc3ccccc3)cc21`, for which the inhibition is 94.5% (active). For `O=C(Nc1ccccc1Cl)NC1(C(=O)N2CCOCC2)CCCCC1` the value was -1.88% (inactive); for `CCc1nnc(SCc2cccc(F)c2)nc1CC`, 14.3% (inactive). Regarding `CC1CCC2(CC1)NC(=O)N(CC(=O)c1ccc3c(c1)OCO3)C2=O` (stereo unspecified), the inhibition is -10.1% (inactive). Turning to `CC[N+](C)(CC)CCC[n+]1c(-c2ccccc2)c2cc(N)ccc2c2ccc(N)cc21`, the inhibition is 98.2% (active).

`CC(C)Cc1nnc(NC(=O)CCNC(=O)c2ccccc2Cl)s1`: the inhibition is 12% (inactive). On to `C=CC(=O)OCCOCCOCCOCCOC(=O)C=C`, for which the inhibition was -5.63% (inactive). For the compound `Cc1ccc(NC(=O)C(C)c2cccc(C(=O)c3ccccc3)c2)cc1` (stereo unspecified), the inhibition was -10.9% (inactive). Regarding `CC(C)n1cnc2c(NCc3ccccc3)cc(OCC3CCN(C)CC3)cc21`, the inhibition was 96.4% (active). For `COC(=O)c1ccc(N2CCOCC2)c(NC(=O)c2ccc(Br)o2)c1` the value was -17.7% (inactive); for `CS(=O)(=O)N(CC(=O)N1CCN(c2ccc(F)cc2)CC1)C1CCCCC1`, -2.79% (inactive).

On to `CCC/C=C(\CCC)C(NC(=O)Cc1ccccc1)c1ccc(C(=O)OC)cc1` (stereo unspecified), for which the inhibition is 7.48% (inactive). Regarding `CC(C)OCCCNC(=O)CN1C(=O)/C(=C/c2ccccc2F)Oc2ccccc21`, the inhibition was 11% (inactive). For the compound `CN(C)c1ccnc(Oc2ccc(F)cc2)c1C#N`, the inhibition was -5.43% (inactive). Then `O=C(CCNS(=O)(=O)c1ccccc1)NCCCc1ccccc1`, with 4.81% (inactive).

Take `COC(=O)c1ccccc1NC(=O)CN(Cc1ccccc1)S(C)(=O)=O`: the inhibition is -17.6% (inactive). Regarding `Cc1cc(NC(=O)C(C)SCC(=O)Nc2ccccc2N2CCCCC2)no1` (stereo unspecified), the inhibition is 18.8% (inactive). Turning to `CC(=O)N(C1=C(Cl)C(=O)c2ccccc2C1=O)c1ccc(C(=O)O)cc1`, the inhibition is 89% (active). With `CCCC[C@@H]1CN=C(N)N1CCc1cc(C(F)(F)F)cc(C(F)(F)F)c1`, the inhibition was 52.3% (active). Then `C#CCOCCOCCOCCNc1nc(N2CCN(C(=O)C([C@@H](C)CC)n3cc(C(N)COC(=O)C(F)(F)F)nn3)CC2)nc(N2CCN(C(=O)[C@H](CCCCN)n3cc(C(N)CC(C)C)nn3)CC2)n1` (stereo partly specified), with 4.38% (inactive). `COc1cccc(C(=O)NCCS(=O)(=O)NCC2CCCO2)c1` (stereo unspecified): the inhibition is -2.68% (inactive). On to `O=[N+]([O-])c1c(NCCO)cc(Sc2nc3ccccc3s2)c2nonc12`, for which the inhibition is 90.7% (active).

In the case of `CC1=C(C(=O)OC(C)(C)C)C(c2ccc(Br)cc2)NC(=O)N1CCCC(=O)O` (stereo unspecified), the inhibition was -6.71% (inactive). For `CCn1cc(CN2CCC(C(=O)Nc3cccc(-c4cccc(Cl)c4)c3)CC2)c(C)n1`, the inhibition was 40.5% (active). For `CN(C)c1ccc(/C=N/Nc2cc(N3CCOCC3)nc(N3CCOCC3)n2)cc1` the value was 1.31% (inactive); for `Cc1nn2cc(-c3ccc(Cl)cc3)cnc2c1Br`, -6.41% (inactive); for `CCOc1cc(NC(=S)NCCCN(C)C)c(OCC)cc1NC(=O)C1CC1`, -14.8% (inactive). Regarding `COc1cccc(S(=O)(=O)NCc2ccc(C(=O)NCc3ccccn3)cc2)c1`, the inhibition was 4.94% (inactive). For `CC(NC(=O)c1ccccc1SCC(=O)N1CCCC1)c1ccccc1` (stereo unspecified), the inhibition was 41.6% (active).

In the case of `CC1CC(=S)Nc2ccccc2N1Cc1ccccc1` (stereo unspecified), the inhibition was 41.4% (active). Take `COc1cnc(SCc2ccc(Cl)c(Cl)c2)nc1Cl`: the inhibition was 0.38% (inactive).

On to `O=C(NN1C(=O)C2C3C=CC(C4CC34)C2C1=O)c1ccc(Cl)cc1` (stereo unspecified), for which the inhibition was 5.04% (inactive). As to `COc1cc(C2C(C(=O)c3cccs3)=C(O)C(=O)N2CCN2CCOCC2)ccc1OCCC(C)C` (stereo unspecified), the inhibition was 6.88% (inactive). For `NC[C@H](Cc1ccccc1)NCCc1cc(C(F)(F)F)cc(C(F)(F)F)c1` the value was 60.8% (active); for `CCN(c1ccc2c(c1)OCO2)S(=O)(=O)c1cc(Br)cc2c1N(C(=O)C1CC1)CC2`, 21.5% (inactive); for `COc1ccc(N2CCN(c3ccc([N+](=O)[O-])nc3)CC2)cc1`, -5.77% (inactive).

Take `O=C(CC1N=C2c3ccccc3N=C(SCc3ccccc3Cl)N2C1=O)NCc1ccco1` (stereo unspecified): the inhibition is 21.1% (inactive). For `CC(C)CC(=O)N1CCN(Cc2ccccc2Br)CC1` the value was 8.5% (inactive); for `O=C(COc1ccc(S(=O)(=O)NCCc2ccccc2)cc1)N1CCCC1`, -10.1% (inactive). For `COC(=O)c1ccccc1NC(=O)CN(Cc1ccc(Cl)cc1)S(C)(=O)=O`, the inhibition is -4.4% (inactive).

Consider `CN(C)CCCN(C(=O)c1ccc(S(=O)(=O)N2CCCc3ccccc32)cc1)c1nc2ccc(F)cc2s1`, for which the inhibition was 23.6% (inactive).

The inhibition is the relative decrease from the control value, in per cent.
